Experimental data from ChEMBL document CHEMBL3414540, “Synthesis, crystal structure and effect of indeno[1,2-b]indole derivatives on prostate cancer in vitro. Potential effect against MMP-9” (Eur J Med Chem, 2015).

Tests used:
Type in all cases: functional, cell-based
[1] = Cytotoxicity against rat MAT-LyLu cells after 72 hrs by XTT assay; settings: MAT-Ly-Lu
Outline: (§1)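 Compounds in DMSO (5-100 µg/ml, final DMSO <0.2%) were added for 72 h. XTT was then added (4 h, 37°C) and formazan read at 492 nm. IC50 is the 50% viability drop versus vehicle. Three experiments, five wells each, mean ± SEM.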

[2] = Cytotoxicity against human PC3 cells after 72 hrs by XTT assay; settings: PC-3, 72 h; outline: as §1
LNCaP = test: Cytotoxicity against human LNCAP cells after 72 hrs by XTT assay; outline: as §1

Measured: IC50

COc1ccccc1N1C2=C(C(=O)CCC2)[C@]2(O)C(=O)c3ccccc3[C@]12O (racemic)
> 100 µg/mL: [1] | [2] | LNCaP

COc1cccc(N2C3=C(C(=O)CC(C)(C)C3)[C@]3(O)C(=O)c4ccccc4[C@]23O)c1 (racemic)
> 100 µg/mL: [1] | [2] | LNCaP

COc1cc(N2C3=C(C(=O)CC(C)(C)C3)[C@]3(O)C(=O)c4ccccc4[C@]23O)cc(OC)c1OC (racemic)
> 100 µg/mL: [1] | [2] | LNCaP

COc1ccc(N2C3=C(C(=O)CC(C)(C)C3)[C@]3(O)C(=O)c4ccccc4[C@]23O)c(OC)c1 (racemic)
> 100 µg/mL: [1] | [2] | LNCaP

Cc1ccc(N2C3=C(C(=O)CC(C)(C)C3)[C@]3(O)C(=O)c4ccccc4[C@]23O)c(C)c1 (racemic)
> 100 µg/mL: [1] | [2] | LNCaP

Cc1cc(C)cc(N2C3=C(C(=O)CC(C)(C)C3)[C@]3(O)C(=O)c4ccccc4[C@]23O)c1 (racemic)
> 100 µg/mL: [1] | [2] | LNCaP

Cc1ccc(N2C3=C(C(=O)CCC3)[C@]3(O)C(=O)c4ccccc4[C@]23O)cc1 (racemic)
> 100 µg/mL: [1] | [2] | LNCaP

COc1ccc(OC)c(N2C3=C(C(=O)CC(C)(C)C3)[C@]3(O)C(=O)c4ccccc4[C@]23O)c1 (racemic)
> 100 µg/mL: [1] | [2] | LNCaP

CC1(C)CC(=O)C2=C(C1)N(c1ccc(Br)cc1)[C@@]1(O)c3ccccc3C(=O)[C@@]21O (racemic)
> 100 µg/mL: [1] | [2] | LNCaP

Cc1ccc(N2C3=C(C(=O)CC(C)(C)C3)[C@]3(O)C(=O)c4ccccc4[C@]23O)cc1 (racemic)
> 100 µg/mL: [1] | [2] | LNCaP

COc1ccccc1N1C2=C(C(=O)CC(C)(C)C2)[C@]2(O)C(=O)c3ccccc3[C@]12O (racemic)
> 100 µg/mL: [1] | [2] | LNCaP

O=C1CCCC2=C1[C@]1(O)C(=O)c3ccccc3[C@]1(O)N2c1ccc(Br)cc1 (racemic)
> 100 µg/mL: [1] | [2] | LNCaP

Cc1cccc(N2C3=C(C(=O)CC(C)(C)C3)[C@]3(O)C(=O)c4ccccc4[C@]23O)c1 (racemic)
> 100 µg/mL: [1] | [2] | LNCaP

COc1ccc(N2C3=C(C(=O)CCC3)[C@]3(O)C(=O)c4ccccc4[C@]23O)cc1OC (racemic)
> 100 µg/mL: [1] | [2] | LNCaP

Cc1ccc(C)c(N2C3=C(C(=O)CC(C)(C)C3)[C@]3(O)C(=O)c4ccccc4[C@]23O)c1 (racemic)
> 100 µg/mL: [1] | [2] | LNCaP

Cc1ccccc1N1C2=C(C(=O)CCC2)[C@]2(O)C(=O)c3ccccc3[C@]12O (racemic)
> 100 µg/mL: [1] | [2] | LNCaP

Cc1ccccc1N1C2=C(C(=O)CC(C)(C)C2)[C@]2(O)C(=O)c3ccccc3[C@]12O (racemic)
> 100 µg/mL: [1] | [2] | LNCaP

Cc1ccc(N2C3=C(C(=O)CCC3)[C@]3(O)C(=O)c4ccccc4[C@]23O)c(C)c1 (racemic)
> 100 µg/mL: [1] | [2] | LNCaP
